Laboratory results as given in ChEMBL document CHEMBL1122989, “Quantitative structure-activity relationships in cytokinin agonistic and antagonistic pyrido[2,3-d]pyrimidine derivatives: insights into receptor topology” (J Med Chem, 1985).

Assays:
[1] = Anticytokinin activity was evaluated by 50% of the callus growth on the medium with kinetin but without anti-cytokinin; type: functional, Nicotiana tabacum; settings: read-out: I50
Procedure, shortened: (§1)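 Test compounds at several concentrations in basal medium containing kinetin; medium adjusted to pH 5.6 with 1 N NaOH and autoclaved at 1.0 kg/cm2 for 15 min. Callus growth was the read-out. I50 (µM) is the concentration giving 50% of the callus growth seen on kinetin medium without anticytokinin.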

[2] = tested on: Nicotiana tabacum; experiment: Effective concentration required for cytokinin activity for producing maximum response of callus yield; type: functional
Procedure, shortened: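 Callus growth assay run without kinetin, with test compounds at several concentrations in basal medium. Medium adjusted to pH 5.6 with 1 N NaOH and autoclaved at 1.0 kg/cm2 for 15 min. Callus yield was the read-out.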

[3] = Anticytokinin activity was evaluated by 50% of the callus growth on the medium with kinetin but without anti-cytokinin; Insoluble; type: functional, Nicotiana tabacum; procedure, shortened: as §1

Compound | IC50 [1] | E50 [2] | also measured
CSc1nc(NCc2ccccc2)c2cccnc2n1 | 25.2 µM | – | –
CSc1nc(Nc2ccccc2)c2cccnc2n1 | 15.8 µM | – | –
CSc1nc(Nc2cc(Cl)cc(Cl)c2)c2cccnc2n1 | – | 0.84 µM | –
COCCNc1nc(SC)nc2ncccc12 | 2.53 µM | – | –
CSc1nc(Nc2ccc(Br)cc2)c2cccnc2n1 | 5.75 µM | – | –
C=CCNc1nc(SC)nc2ncccc12 | 0.4 µM | – | –
CSc1nc(Nc2cccc(O)c2)c2cccnc2n1 | – | 5.44 µM | –
CCc1cccc(Nc2nc(SC)nc3ncccc23)c1 | – | 1.91 µM | –
CSc1nc(Nc2cccc([N+](=O)[O-])c2)c2cccnc2n1 | 3.55 µM | – | –
CSc1nc(NC2CCCC2)c2cccnc2n1 | 0.49 µM | – | –
CSc1nc(Nc2ccc(C(C)=O)cc2)c2cccnc2n1 | 8.96 µM | – | –
CSc1nc(Nc2cccc(C(=O)O)c2)c2cccnc2n1 | 9.2 µM | – | –
CSc1nc(Nc2cccc(F)c2)c2cccnc2n1 | – | 3.39 µM | –
CCc1ccc(Nc2nc(SC)nc3ncccc23)cc1 | 7.15 µM | – | –
CSc1nc(Nc2ccc(Cl)cc2)c2cccnc2n1 | 8.51 µM | – | –
CCCCCNc1nc(SC)nc2ncccc12 | 0.65 µM | – | –
CSc1nc(Nc2ccccc2C)c2cccnc2n1 | – | 3.59 µM | –
CSc1nc(Nc2cc(C)cc(C)c2)c2cccnc2n1 | – | 2.82 µM | –
CCOc1ccc(Nc2nc(SC)nc3ncccc23)cc1 | 5.42 µM | – | –
CSc1nc(NC2CCC2)c2cccnc2n1 | 0.72 µM | – | –
CCCCCCNc1nc(SC)nc2ncccc12 | 3.33 µM | – | –
CSc1nc(NC2CC2)c2cccnc2n1 | 4.9 µM | – | –
CSc1nc(Nc2cccc(Br)c2)c2cccnc2n1 | – | 2.38 µM | –

Compound | IC50 [1] | E50 [2] | also measured
CSc1nc(Nc2ccc(F)cc2)c2cccnc2n1 | 2.62 µM | – | –
CCOCCNc1nc(SC)nc2ncccc12 | 7.59 µM | – | –
CSc1nc(Nc2ccc(C)c(C)c2)c2cccnc2n1 | – | 0.92 µM | –
CSc1nc(Nc2ccc(C(=O)O)cc2)c2cccnc2n1 | – | 12.5 µM | –
CSc1nc(Nc2cccc(C(C)=O)c2)c2cccnc2n1 | 13.2 µM | – | –
CCCCNc1nc(SC)nc2ncccc12 | 0.27 µM | – | –
CSc1nc(Nc2ccc(Cl)cc2Cl)c2cccnc2n1 | – | 0.95 µM | –
CCCCC(CC)CNc1nc(SC)nc2ncccc12 (stereo unspecified) | 15.8 µM | – | –
CSc1nc(NCC(C)C)c2cccnc2n1 | 0.54 µM | – | –
CCC(CC)Nc1nc(SC)nc2ncccc12 | 2.72 µM | – | –
CSc1nc(Nc2cccc(C#N)c2)c2cccnc2n1 | – | 2.15 µM | –
CSc1nc(NC2CCCCC2)c2cccnc2n1 | 5.65 µM | – | –
CCCCCCCNc1nc(SC)nc2ncccc12 | 4.07 µM | – | –
CSc1nc(Nc2ccc([N+](=O)[O-])cc2)c2cccnc2n1 | – | – | I50 [3]: Insoluble
CSc1nc(Nc2cccc(I)c2)c2cccnc2n1 | – | 5.2 µM | –
CSc1nc(Nc2ccc(C#N)cc2)c2cccnc2n1 | 7.56 µM | – | –
CNc1nc(SC)nc2ncccc12 | 2.92 µM | – | –
CSc1nc(Nc2cccc(C)c2)c2cccnc2n1 | – | 1.58 µM | –
CSc1nc(Nc2ccc(I)cc2)c2cccnc2n1 | – | 2.21 µM | –
COc1ccc(Nc2nc(SC)nc3ncccc23)cc1 | 9.42 µM | – | –
CSc1nc(Nc2cc(C)ccc2C)c2cccnc2n1 | – | 0.96 µM | –
CCCNc1nc(SC)nc2ncccc12 | 0.27 µM | – | –
CCC(C)Nc1nc(SC)nc2ncccc12 (stereo unspecified) | 0.86 µM | – | –
